Measurements from ChEMBL document CHEMBL3244118, “3-(3-Substituted prop-1-enyl)cephalosporins” (1977).

Assays:
Format in all cases: functional
Staphylococcus aureus [1] = assay: Antibacterial activity against Staphylococcus aureus Smith infected in sc dosed mouse assessed as survival of host administered 1 hr and 5 hrs post challenge measured 72 hrs post challenge
Outline: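 Mice infected ip with about 2×10^3 S. aureus Smith organisms per mouse, culture diluted in 4% hog gastric mucin for uniformly lethal infection. Twofold dilutions given sc in equally divided portions at 1 and 5 h postinfection, four groups of ten mice. Survivors observed for 72 h. PD50 (total mg/kg protecting 50%) calculated by probit analysis.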

Staphylococcus aureus [2] = assay: Antibacterial activity against penicillin G-resistant Staphylococcus aureus ATCC 14154 by agar inclusion method
Outline: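 MIC by agar inclusion in brain heart infusion medium, pH 7.4, using twofold dilutions. Strain ATCC 14154 is penicillin G resistant. Values reported in […].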

Streptococcus pyogenes = assay: Antibacterial activity against Streptococcus pyogenes ATCC 8668 by agar inclusion method
Outline: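 MIC by agar inclusion, twofold dilutions in brain heart infusion medium at pH 7.4, reported in […].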

| SMILES | PD50 (Staphylococcus aureus [1]) | MIC (Staphylococcus aureus [2]) | MIC (Streptococcus pyogenes) |
| --- | --- | --- | --- |
| CC(=O)OCC1=C(C(=O)[O-])N2C(=O)[C@@H](NC(=O)Cc3cccs3)[C@H]2SC1.[Na+] [CEPHALOTHIN SODIUM] | 3.54 µmol/kg | 480 µM | 74 µM |
| Cn1nnnc1SCC1=C(C(=O)[O-])N2C(=O)[C@@H](NC(=O)Cc3cccs3)[C@H]2SC1.[Na+] | 1.69 µmol/kg | 100 µM | 13 µM |
| CC(=O)OC/C=C/C1=C(C(=O)[O-])N2C(=O)[C@@H](NC(=O)Cc3cccs3)[C@H]2SC1.[Na+] | 1.85 µmol/kg | 560 µM | < 2 µM |
| Cn1nnnc1SC/C=C/C1=C(C(=O)[O-])N2C(=O)[C@@H](NC(=O)Cc3cccs3)[C@H]2SC1.[Na+] | 0.3 µmol/kg | 200 µM | 1.6 µM |
